ChEMBL document CHEMBL1287671, “Design, synthesis and SAR of a novel series of benzimidazoles as potent NPY Y5 antagonists” (Bioorg Med Chem Lett, 2010)

Key:
Liver microsomes = assay: Intrinsic clearance in human liver microsomes; type: ADME, Microsome
Method in brief: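 Intrinsic clearance measured in human liver microsomes; expressed as ml/min/g liver.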

[1] = Ratio of drug level in brain to blood in rat at 0.5 mg/kg, iv after 1 hr; type: ADME, organism-based; set-up: dose 0.5 mg/kg, route intravenous
Method in brief: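 Male rats given 0.5 mg/kg iv; brain and blood levels sampled 1 h after dosing and expressed as brain/blood partition.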

| CL (Liver microsomes) [mL/min/g] | Kp at 1 h [1] | Structure (SMILES) |
| --- | --- | --- |
| 0.5 | 0.3 | O=C1O[C@]2(CC[C@H](c3nc4cc(C(F)(F)F)ccc4[nH]3)CC2)CN1c1ccccc1 |
| 0.5 | 0.8 | O=C1O[C@]2(CC[C@H](c3nc4cc(OC(F)(F)F)ccc4[nH]3)CC2)CN1c1ccccc1F |
| 0.5 | – | O=C1O[C@]2(CC[C@H](c3nc4cc(OC(F)(F)F)ccc4[nH]3)CC2)CN1c1cccnc1 |
| 0.5 | – | O=C1O[C@]2(CC[C@H](c3nc4cc(C(F)(F)F)ccc4[nH]3)CC2)CN1c1ccccn1 |
| 0.6 | – | Cc1cccc(N2C[C@]3(CC[C@@H](c4nc5ccc(OC(F)(F)F)cc5[nH]4)CC3)OC2=O)n1 |
| 0.5 | – | O=C1O[C@]2(CC[C@H](c3nc4ccc(OC(F)(F)F)cc4[nH]3)CC2)CN1c1cccc(F)n1 |
| 0.5 | < 0.03 | N#Cc1ccc2nc([C@H]3CC[C@]4(CC3)CN(c3ccccc3)C(=O)O4)[nH]c2c1 |
| 0.5 | 0.3 | O=C1OC2(CCN(c3nc4cc(OC(F)(F)F)ccc4[nH]3)CC2)CN1c1ccccc1 |
| 0.5 | 0.2 | O=C1OC2(CCN(c3nc4cc(C(F)(F)F)ccc4[nH]3)CC2)CN1c1ccccc1 |
| 0.5 | – | Cc1ccccc1N1C[C@]2(CC[C@@H](c3nc4ccc(OC(F)(F)F)cc4[nH]3)CC2)OC1=O |
| 0.5 | – | O=C1O[C@]2(CC[C@H](c3nc4ccc(OC(F)(F)F)cc4[nH]3)CC2)CN1c1ccccc1Cl |
| 0.6 | < 0.1 | O=C(Nc1nc(-c2ccccn2)cs1)N1CCC2(CC1)CN(c1ccccc1)C(=O)O2 |
| 9.8 | – | O=C1OC2(CCN(c3nc4ccccc4[nH]3)CC2)CN1c1ccccc1 |
| 0.5 | – | N#Cc1ccc2[nH]c([C@H]3CC[C@]4(CC3)CN(c3ccc(F)cc3)C(=O)O4)nc2c1 |
| 0.5 | 0.6 | O=C1O[C@]2(CC[C@H](c3nc4ccc(OC(F)(F)F)cc4[nH]3)CC2)CN1c1ccccc1 |
| 15 | – | N#Cc1ccc2nc([C@H]3CC[C@]4(CC3)CN(c3ccccn3)C(=O)O4)[nH]c2c1 |
| 0.5 | 0.5 | O=C1O[C@]2(CC[C@H](c3nc4cc(OC(F)(F)F)ccc4[nH]3)CC2)CN1c1ccccn1 |
| 2.5 | – | O=C1OC2(CCN(c3nc4cc(Br)ccc4[nH]3)CC2)CN1c1ccccc1 |
| 7 | – | O=C1OC2(CCN(c3nc4cc(F)ccc4[nH]3)CC2)CN1c1ccccc1 |
| 0.6 | – | Cc1ncccc1N1C[C@]2(CC[C@@H](c3nc4ccc(OC(F)(F)F)cc4[nH]3)CC2)OC1=O |
| 0.5 | – | O=C1O[C@]2(CC[C@H](c3nc4cc(OC(F)(F)F)ccc4[nH]3)CC2)CN1c1ccc(F)cc1 |
| 7 | – | O=C1OC2(CCN(c3nc4cc(-c5ccc(F)cc5)ccc4[nH]3)CC2)CN1c1ccccc1 |
